From paper PMC3466776 (Biochemistry, 2012)
pKd: −log10 of the molar value.

What was measured:
CaM34 = CaM34 (Rattus norvegicus, UniProt P0DP29, D130A/D94A); experiment: Stopped-flow Ca^2+ dissociation kinetics of CaM34; assay type: binding; conditions: mean ± SD of 3-8 experiments; for amplitude 2 (relative quin-2 fluorescence change), CaM34: as koff2, CaM34, 22 °C
Summary of the method: (§1)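 Rat His-CaM (2 μM) with 20 μM CaCl2, alone or with 2 μM synthetic AC1 or AC8 CaMBD peptide, is mixed 1:1 with 150 μM quin-2. These are pre-mix concentrations. Buffer is 20 mM MOPS pH 7.4, 100 mM KCl, 1 mM MgCl2, at 22 °C. Quin-2 fluorescence is read with excitation at 334 nm and a 405 nm cutoff filter. Five to eight runs are averaged and fit single- or double-exponentially. A relative amplitude of 0.03 equals one Ca2+. Values are mean ± SD of ≥3 averages.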

CaM12 = CaM12 (Rattus norvegicus, UniProt P0DP29, D21A/D57A); experiment: Stopped-flow Ca^2+ dissociation kinetics of CaM12; assay type: binding; conditions: for amplitude 1 (relative quin-2 fluorescence change), CaM12: as koff1, CaM12, 22 °C; for amplitude 1 (relative quin-2 fluorescence change), CaM12 / amplitude 2 (relative quin-2 fluorescence change), CaM12: mean ± SD of 3-8 experiments; for amplitude 2 (relative quin-2 fluorescence change), CaM12: as koff2, CaM12, 22 °C
Summary of the method: as §1

CaMWT = CaMWT (Rattus norvegicus, UniProt P0DP29); experiment: Stopped-flow Ca^2+ dissociation kinetics of CaMWT; assay type: binding; conditions: for number of Ca^2+ ions released, phase 1, CaMWT / number of Ca^2+ ions released, phase 2, CaMWT: 0.03 relative amplitude = one Ca^2+ ion; for amplitude 1 (relative quin-2 fluorescence change), CaMWT: as koff1, CaMWT; for amplitude 1 (relative quin-2 fluorescence change), CaMWT / amplitude 2 (relative quin-2 fluorescence change), CaMWT: mean ± SD of 3-8 experiments; for amplitude 2 (relative quin-2 fluorescence change), CaMWT: as koff2, CaMWT
Summary of the method: as §1

[1] = read-out: Kd for Ca^2+; cited from earlier work
[2] = CaM12 with peptide, single-exponential fit, 22 °C, n = 3

Row | amplitude 1 (relative quin-2 fluorescence change), CaM34 (CaM34; as koff1, CaM34, 22 °C) | amplitude, single-exponential fit, CaM12 (CaM12; [2]) | rate constant, single-exponential fit, CaM12 (CaM12; [2]) | amplitude 1 (relative quin-2 fluorescence change), CaM12 (CaM12) | amplitude 2 (relative quin-2 fluorescence change), CaM12 (CaM12) | number of Ca^2+ ions released, phase 1, CaMWT (CaMWT; 22 °C) | number of Ca^2+ ions released, phase 2, CaMWT (CaMWT; 22 °C) | total Ca^2+ released in measurable phases, CaMWT (CaMWT; CaMWT with peptide, 22 °C) | total relative amplitude, CaMWT (CaMWT; CaMWT with peptide, 22 °C) | amplitude 1 (relative quin-2 fluorescence change), CaMWT (CaMWT; 22 °C) | amplitude 2 (relative quin-2 fluorescence change), CaMWT (CaMWT; 22 °C) | reduction of Ca^2+ dissociation speed, C-lobe (CaMWT; if slower release from both lobes, C-lobe) | reduction of Ca^2+ dissociation speed, N-lobe (CaMWT; if slower release from both lobes, N-lobe) | amplitude 2 (relative quin-2 fluorescence change), CaM34 (CaM34) | Molecule | pKd [1]
1 | 0.049 ± 0.006 | 0.054 ± 0.004 | 7.0 ± 1.3 s^–1 | 0.043 ± 0.007 | 0.021 ± 0.001 | 2 | 2 | four | ~0.12 | 0.054 ± 0.006 | 0.053 ± 0.010 | 5 fold | > 60 fold |  | YSLAAVVLGLVQSLNRQRQKQLLNE [AC8-C2b] | 
2 |  |  |  | 0.022 ± 0.010 | 0.012 ± 0.003 | 2 | 1 | 3 mol |  | 0.053 ± 0.001 | 0.024 ± 0.006 |  |  | 0.032 ± 0.007 | IKPAKRMKFKTVCYLLVQLMHCRKMFKA [AC1-C1b] | 
3 |  |  |  | 0.017 ± 0.002 | 0.022 ± 0.06 | 1 | 1 | 2 mol |  | 0.029 ± 0.008 | 0.027 ± 0.007 |  |  | 0.027 ± 0.004 | GSRPQRLLWQTAVRHITEQRFIHGH [AC8-Nt] | 
4 |  |  |  |  |  |  |  |  |  |  |  |  |  |  | COc1cc(N(CC(=O)O)CC(=O)O)c2nc(COc3cc(C)ccc3N(CC(=O)O)CC(=O)O)ccc2c1 [quin-2] | ~7.22
